# This is a sample that favours compounds with a hit; in the whole collection about 2.1% have one here.
# Calpain2 inh = inhibitors of pig calpain II, primary screen, biochemical, fluorogenic peptide substrate, 1536-well | purified calpain II, 30 min | inhibition, % at 16 µM | 220,000 compounds, 0.37% hits;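 active = inhibition above about 50%, limit read from the data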
# RanGTP-Impb inh = inhibitors of RanGTP-importin-beta interaction, primary screen, biochemical, FRET, CFP-Ran, YFP-importin-beta, homogeneous | Ran GTPase (GTP-bound) - importin-beta complex | cell-free CFP-Ran/YFP-importin-beta FRET ratio | inhibition, % (concentration not given with the values) | 300,000 compounds, 1.1% hits | AID 2216, 2009;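 active = more than half of the replicate wells show a fall in the fluorescence ratio signal beyond about 16%, limit read from the data, passing the limit was not always enough; inconclusive = exactly half of the replicate wells pass the set limit; inactive = fewer than half of replicates pass the limit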;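 also: 0% = DMSO wells and 100% = Ran loaded with GDP instead of GTP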
# Runt-SMMHC FRET = inhibitors of RUNX1 Runt–CBFb-SMMHC binding, primary screen, biochemical, FRET, Cerulean-Runt, Venus-CBFb-SMMHC, uHTS; Runt-related transcription factor 1 (Homo sapiens) + Core-binding factor subunit beta …; Cerulean-Runt/Venus-CBFb-SMMHC FRET ratio 530/480, 1 h; inhibition, % at 20 µM; 220,000 compounds, 0.74% hits;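 active = mean inhibition across duplicate retests at 20 µM reaching about 50%, limit read from the data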;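 also: 0% = DMSO wells and 100% = wells with excess untagged CBFb-SMMHC; inhibitors lower the FRET ratio by blocking Runt binding to CBFb-SMMHC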
# Runt-CBFb FRET = inhibitors of RUNX1 Runt–CBFb binding, primary screen, biochemical, FRET, Cerulean-Runt, Venus-CBFb, uHTS. AID 1496, 2009. 220,000 compounds, 0.46% hits. Cerulean-Runt/Venus-CBFb FRET ratio 530/480, 1 h. inhibition, % at 20 µM;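 active = inhibition over about 50% at 20 µM in the single-dose screen, limit read from the data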;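 also: 0% = DMSO wells and 100% = excess unlabeled CBFb competitor control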
#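 Reagent – Venus-CBFb binding partner, 100 nM · Assay system – Cerulean-tagged RUNX1 Runt domain (FRET donor) fusion protein · Input – 100 nM per protein · Incubation – two 1 h room-temperature incubations shielded from light · Measured by – FRET fluorescence · Medium – Tris buffer pH 7.5 with salts and BSA · Benchmarks – unlabeled CBFb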
# FAS-TE inh = FAS thioesterase domain inhibitors, primary screen, biochemical, fluorescence intensity, uHTS; 360,000 compounds, 0.67% hits; Fatty acid synthase (Homo sapiens), P49327; recombinant FAS-TE, OMFH fluorogenic substrate, fluorescence endpoint; inhibition, % at 15 µM;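 active = compounds whose normalised, plate-corrected inhibition of enzyme fluorescence in the single-dose primary screen is 50% or more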;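 also: 0% = DMSO with enzyme and 100% = substrate without enzyme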
# Target sequence (P49327 whole entry, looked up, the tested form may be a part): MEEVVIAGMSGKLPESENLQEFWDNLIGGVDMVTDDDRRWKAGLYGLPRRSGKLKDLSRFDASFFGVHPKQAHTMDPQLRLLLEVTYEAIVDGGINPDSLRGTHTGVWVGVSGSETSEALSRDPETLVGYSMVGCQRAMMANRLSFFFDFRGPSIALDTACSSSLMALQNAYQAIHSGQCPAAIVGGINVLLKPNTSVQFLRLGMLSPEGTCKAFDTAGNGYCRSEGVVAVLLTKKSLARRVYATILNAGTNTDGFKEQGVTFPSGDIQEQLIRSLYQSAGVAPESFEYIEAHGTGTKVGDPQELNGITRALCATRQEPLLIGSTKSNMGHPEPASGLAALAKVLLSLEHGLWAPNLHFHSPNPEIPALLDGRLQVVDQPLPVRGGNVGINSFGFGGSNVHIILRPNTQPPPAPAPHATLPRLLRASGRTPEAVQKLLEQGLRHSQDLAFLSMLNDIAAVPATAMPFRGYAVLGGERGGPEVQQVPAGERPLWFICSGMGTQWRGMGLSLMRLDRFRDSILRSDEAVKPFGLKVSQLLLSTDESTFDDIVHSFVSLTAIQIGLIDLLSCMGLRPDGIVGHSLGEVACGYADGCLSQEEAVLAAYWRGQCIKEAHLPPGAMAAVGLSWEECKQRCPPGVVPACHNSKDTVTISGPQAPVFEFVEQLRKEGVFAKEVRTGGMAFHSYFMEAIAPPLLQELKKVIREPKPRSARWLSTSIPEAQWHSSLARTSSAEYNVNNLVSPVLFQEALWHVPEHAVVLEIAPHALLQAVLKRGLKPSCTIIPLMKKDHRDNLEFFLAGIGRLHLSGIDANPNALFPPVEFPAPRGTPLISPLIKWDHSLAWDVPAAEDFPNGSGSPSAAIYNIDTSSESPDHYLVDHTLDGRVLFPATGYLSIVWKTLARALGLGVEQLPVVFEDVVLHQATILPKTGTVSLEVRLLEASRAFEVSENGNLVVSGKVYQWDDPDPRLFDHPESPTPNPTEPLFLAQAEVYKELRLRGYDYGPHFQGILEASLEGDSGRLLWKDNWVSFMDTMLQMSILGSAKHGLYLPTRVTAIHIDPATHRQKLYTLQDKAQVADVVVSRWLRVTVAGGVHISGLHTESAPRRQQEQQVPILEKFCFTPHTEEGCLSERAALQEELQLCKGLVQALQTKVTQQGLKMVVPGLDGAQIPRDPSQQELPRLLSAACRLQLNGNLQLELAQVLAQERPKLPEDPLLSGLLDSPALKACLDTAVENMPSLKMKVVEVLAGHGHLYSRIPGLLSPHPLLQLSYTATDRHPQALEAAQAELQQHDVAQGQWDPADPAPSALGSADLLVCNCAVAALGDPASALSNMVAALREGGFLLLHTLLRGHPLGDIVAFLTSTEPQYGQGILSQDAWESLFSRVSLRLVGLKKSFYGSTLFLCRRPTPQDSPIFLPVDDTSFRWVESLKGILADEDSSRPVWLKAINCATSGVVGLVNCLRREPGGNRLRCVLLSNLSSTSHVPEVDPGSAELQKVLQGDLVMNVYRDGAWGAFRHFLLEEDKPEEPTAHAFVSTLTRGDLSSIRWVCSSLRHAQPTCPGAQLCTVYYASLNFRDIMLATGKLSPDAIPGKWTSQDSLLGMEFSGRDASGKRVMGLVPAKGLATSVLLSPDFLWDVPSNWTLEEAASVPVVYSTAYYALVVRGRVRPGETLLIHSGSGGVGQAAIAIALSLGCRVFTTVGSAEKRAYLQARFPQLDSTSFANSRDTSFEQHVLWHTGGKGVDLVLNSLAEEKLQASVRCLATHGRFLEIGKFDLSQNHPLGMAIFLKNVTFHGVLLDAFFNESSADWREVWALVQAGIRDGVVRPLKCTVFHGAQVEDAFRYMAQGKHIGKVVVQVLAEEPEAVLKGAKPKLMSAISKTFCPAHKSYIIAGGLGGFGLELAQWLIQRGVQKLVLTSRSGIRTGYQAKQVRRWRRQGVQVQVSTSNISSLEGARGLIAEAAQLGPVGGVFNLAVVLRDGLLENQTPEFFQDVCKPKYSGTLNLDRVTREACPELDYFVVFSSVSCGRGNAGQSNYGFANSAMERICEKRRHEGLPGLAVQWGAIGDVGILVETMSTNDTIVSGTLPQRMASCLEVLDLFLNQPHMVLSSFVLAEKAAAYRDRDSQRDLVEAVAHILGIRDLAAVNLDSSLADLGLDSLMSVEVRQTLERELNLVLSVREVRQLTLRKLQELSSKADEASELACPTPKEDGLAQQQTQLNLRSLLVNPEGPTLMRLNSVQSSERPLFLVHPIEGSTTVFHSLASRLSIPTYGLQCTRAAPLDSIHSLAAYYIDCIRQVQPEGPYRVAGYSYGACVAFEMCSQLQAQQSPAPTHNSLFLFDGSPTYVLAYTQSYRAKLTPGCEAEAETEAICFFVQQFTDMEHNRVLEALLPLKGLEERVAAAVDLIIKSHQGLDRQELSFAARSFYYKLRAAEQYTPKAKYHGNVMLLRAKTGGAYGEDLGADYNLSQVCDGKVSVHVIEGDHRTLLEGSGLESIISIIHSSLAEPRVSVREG
# An asterisk follows results filed as active; i = inactive; ? = inconclusive; / = no result given; + = active, no number.
SMILES,Calpain2 inh,RanGTP-Impb inh,Runt-SMMHC FRET,Runt-CBFb FRET,FAS-TE inh
CCOC(=O)/C(C#N)=C1\Nc2ccccc2N=C1N(CC(C)C)CC(C)C,-6.7,30.2*,-18.9,28.2,22.9
CCN(CC)CCc1c(C)[nH]c(C(=O)OCc2ccccc2)c1C,58.0*,3.0,-2.5,1.6,-6.3
Nc1c(C(=O)CSc2nnc(-c3ccccc3)o2)c(=O)[nH]c(=O)n1C1CC1,/,/,/,/,-7.2
CCCCn1c(=N)c(S(=O)(=O)c2ccc(Br)cc2)cc2c(=O)n3cccc(C)c3nc21,/,-0.4,/,/,28.4
CCc1cc2c(=O)n(Cc3ccccc3)c(SC3CCOC3=O)nc2s1 (centres undefined),53.9*,-5.8,0.4,-2.2,23.2
Cc1ccc(NC(=O)/C(C#N)=C/c2cn(CC(=O)NCc3ccco3)c3ccccc23)cc1C,-1.6,-0.2,-112.2,-96.2,-12.3
CCOC(=O)C(NC(=O)c1ccccc1Cl)(Nc1ccc(C)c(C)c1)C(F)(F)F (centres undefined),8.0,-2.8,-1.3,-1.5,15.7
Nc1c(C(=O)NCCN2CCOCC2)c2nc3ccccc3nc2n1-c1cccc(F)c1,i,78.0*,60.9*,70.9*,-4.6
O=C(COC(=O)c1cc(Br)ccc1O)Nc1ccc2c(c1)OCO2,/,/,/,/,5.7
Cc1ccc(NC(=O)COC(=O)CCNS(=O)(=O)c2c(Cl)cccc2Cl)cc1,/,/,/,/,2.3
CN1OCC(S(=O)(=O)c2ccccc2)C1c1ccccc1 (centres undefined),-16.0,35.3*,-4.0,1.3,-0.9
NC(=O)C1CCCN1Cc1ccc2c(c1)OCO2 (centres undefined),/,/,/,/,-3.5
O=c1cc(N2CCN(c3ccccc3Cl)CC2)[nH]c(=O)n1Cc1ccc(F)cc1,-12.9,7.8,-3.3,1.6,-8.4
COc1ccc(N(C(=O)Cn2nnc(-c3ccccc3F)n2)C(C(=O)NCC2CCCO2)c2ccc(Cl)cc2)cc1 (centres undefined),67.3*,-0.1,-1.2,-1.0,-4.3
Cc1ccnc(NC(=O)c2ccc(S(=O)(=O)N3CCCC3)cc2)c1,/,/,/,/,-2.7
Cc1ccc(NC(=O)CSc2ncccn2)cc1F,-16.0,96.1*,-1.4,0.8,-2.5
COc1cc2c(cc1OC)C(c1cc(OC)c(OC)c(OC)c1)C1(O)C(=O)OCC1(O)C2 (centres undefined),/,/,/,/,-5.5
Cc1oncc1C(=O)Nc1cccc(C#N)c1,/,2.5,/,/,-5.5
COc1ccc(OC)c(NC(=O)c2csc(Cl)c2OC)c1,/,?,/,/,15.9
CC(C)(C)NCCOc1ccc2ccccc2c1,-14.4,31.7*,-4.1,1.9,-5.2
Cc1ccccc1C(N)=O,/,/,/,/,-2.5
Cc1cccn2c(=O)c3cc(C#N)c(=N)n(CCCN4CCOCC4)c3nc12,/,184.3*,/,/,-4.1
CCCCOc1ccc(C(=O)N/C(=C/c2cccc([N+](=O)[O-])c2)C(=O)O)cc1,4.8,7.2,1.8,-1.5,38.3
COc1ccccc1CNC(=O)c1ccncc1,/,23.3*,/,/,-2.5
Cc1noc(C)c1S(=O)(=O)N(C)C[C@H]1Oc2ccc(NC(=O)Cc3ccccc3)cc2C(=O)N([C@H](C)CO)C[C@@H]1C,/,/,/,/,-4.4
SMILES,Calpain2 inh,RanGTP-Impb inh,Runt-SMMHC FRET,Runt-CBFb FRET,FAS-TE inh
Cc1cc2nc(=O)c(/C=C3\C=Nc4ccccc43)c(N)n2o1,-12.7,46.8*,-45.2,-4.7,-2.2
O=C(N[C@@H](Cc1ccccc1)C(=O)N1CCN(S(=O)(=O)c2ccc(F)cc2)CC1)c1ccco1,/,/,/,/,-4.3
N=c1c(C(=O)NCc2ccco2)cc2c(=O)n3ccccc3nc2n1C1CCCC1,/,135.1*,/,/,-7.4
COc1cccc(NC(=O)CCNC(=O)C2CCN(S(=O)(=O)c3ccc(F)cc3)CC2)c1,/,-0.8,/,/,-3.5
CCOC(=O)C1(Cc2cccc(OC)c2)CCN(Cc2cnc(SC)nc2)CC1,-18.9,67.7*,6.6,4.0,3.1
COc1cccc(CNC(=O)CSc2ccc(-c3cccs3)nn2)c1,-5.8,-0.5,-0.3,1.1,-1.8
Clc1nc(Nc2ccc(N3CCOCC3)cc2)c2ccccc2n1,11.3,-1.2,0.6,-1.0,1.5
O=C(CNS(=O)(=O)c1ccc(Br)cc1)N1CCN(Cc2ccccc2)CC1,/,0.5,/,/,-0.8
COCCNC(=O)Cn1cc(/C=C(\C#N)C(=O)NC2CCCC2)c2ccccc21,/,51.9*,/,/,-4.6
Cc1ccc(S(=O)(=O)N2CCOCC2)cc1NC(=O)COC(=O)/C=C/c1ccco1,/,/,/,/,-1.7
CN1CCN(Cc2c(O)ccc3c(=O)c(Oc4ccccc4Cl)c(C(F)(F)F)oc23)CC1,-32.5,22.2*,-6.1,-4.0,-0.1
CCC(C)c1ccc(C(CC)NC(=O)C2CCCO2)cc1 (centres undefined),/,2.5,/,/,3.1
O=C(CN1CCCCCCC1)Nc1ccc(Cl)cc1Cl,87.8*,3.2,-1.9,-3.5,9.1
O=C(Nc1ccc2c(c1)OCCO2)C1CCCN(S(=O)(=O)c2cnc[nH]2)C1 (centres undefined),-15.3,143.1*,3.5,-0.9,-3.7
O=C1[C@H]2[C@@H](c3ccc(Cl)cc3)N3C(=O)N(c4cccc(Cl)c4)C(=O)[C@@]3(Cc3ccccc3)[C@H]2C(=O)N1C1CCCCC1,/,4.6,/,/,93.6*
CC(=O)N1CC=C2C(C#N)=C(N)C(C#N)(C#N)C(CCc3ccccc3)C2C1 (centres undefined),-19.6,5.0,13.8,7.6,1.5
COCCNC(=O)/C(C#N)=C1\N=C(NC(=O)c2cccs2)c2ccccc21,/,1.4,/,/,-7.2
N#CC(C#N)=CNc1cccnc1,-6.3,2.6,0.4,-0.3,2.8
CC(C)n1c(=N)c(C(=O)NCCc2ccccc2)cc2c(=O)n3ccccc3nc21,i,173.9*,-21.1,11.4,-2.1
COc1ccc2nc(N3CCCC3)c(C#N)cc2c1,-207.9,0.9,/,60.4*,-3.8
CC(C)n1nnnc1SCC(=O)Nc1ccccc1F,/,2.8,/,/,-5.6
O=C(CCc1ccc(S(=O)(=O)N2CCOCC2)cc1)Nc1nccs1,-3.2,1.3,146.9,104.0*,-5.6
CC1(C(=O)Nc2cccc(C(F)(F)F)c2)Cc2c(-c3ccccc3)ccnc2O1 (centres undefined),/,/,/,/,17.9
CCc1sc(C(=O)N2CCN(C(=O)c3ccccc3)CC2)cc1C,/,/,/,/,-1.9
Cc1ccc(N2C=Nc3ccc(C)c4nc(C)cc2c34)cc1,-417.4,99.0*,60.5*,52.4*,0.4
Cc1nc2nc(-c3ccc(Cl)cc3)cn2nc1C,-467.0,78.2*,57.2*,61.3*,-6.8
